{"data": "Published values pooled from the literature", "cell line": "MDA-MB-435", "effect on": "cell growth or viability", "note": "Each line is one published result; the experiments were not run side by side."}
{"Compound": "CCOC(=O)c1[nH]c(Br)c(-c2ccc(Cl)cc2)c1Br", "method": "SRB", "endpoint": "IC50", "value": "919 nM"}
{"Compound": "COc1ccc(-c2ccc(-c3ccc(C(=N)N)nc3)s2)cc1Cl", "method": "SRB", "endpoint": "GI50", "value": "1730 nM"}
{"Compound": "COc1ccc(N(C)c2ncnc3c2CCC3)cc1", "method": "SRB", "endpoint": "IC50", "value": "50.4 nM"}
{"Compound": "COc1ccc(C(=O)/C=C/c2cccc(Br)c2)cc1S(N)(=O)=O", "method": "SRB", "concentration": "10 µM", "endpoint": "inhibition", "value": "106%"}
{"Compound": "O=C1CCC2(Oc3cccc4cccc(c34)O2)c2c(O)ccc(O)c21", "method": "resazurin", "time": "72 h", "endpoint": "IC50", "value": "> 25000 nM"}
{"Compound": "COc1cc(-c2ccc(-c3ccc(C(=N)N)nc3)s2)cc(OC)c1OC", "method": "SRB", "endpoint": "GI50", "value": "1620 nM"}
{"Compound": "COc1ccc(C(=O)/C=C/c2cccc(Cl)c2)cc1S(N)(=O)=O", "method": "SRB", "concentration": "10 µM", "endpoint": "inhibition", "value": "86%"}
{"Compound": "CCOC(=O)c1[nH]c(Br)c(-c2ccc(OC)cc2)c1Br", "method": "SRB", "endpoint": "IC50", "value": "843 nM"}
{"Compound": "COc1ccc(C(=O)/C=C/c2ccc3ccccc3c2)cc1S(N)(=O)=O", "method": "SRB", "concentration": "10 µM", "endpoint": "inhibition", "value": "98%"}
{"Compound": "CCOC(=O)c1[nH]c(Br)c(-c2ccc(Br)cc2)c1Br", "method": "SRB", "endpoint": "IC50", "value": "312 nM"}
{"Compound": "O=C1NCCc2[nH]c(-c3ccncc3)cc21", "endpoint": "IC50", "value": "> 10000 nM"}
{"Compound": "CC(C)C[C@H](NC(=O)[C@H](Cc1ccccc1)NC(=O)c1cnccn1)B(O)O", "method": "ATP luminescence", "endpoint": "IC50", "value": "8 nM"}
{"Compound": "CCOC(=O)c1[nH]c(Br)c(-c2ccc3c(c2)OCO3)c1Br", "method": "SRB", "endpoint": "IC50", "value": "1800 nM"}
{"Compound": "COc1ccc(C(=O)/C=C/c2c(F)cccc2Cl)cc1S(N)(=O)=O", "method": "SRB", "concentration": "10 µM", "endpoint": "inhibition", "value": "93%"}
